Laboratory results: ChEMBL document CHEMBL4840316, “Structure-based screening for the discovery of 1,2,4-oxadiazoles as promising hits for the development of new anti-inflammatory agents interfering with eicosanoid biosynthesis pathways” (Eur J Med Chem, 2021)
pIC50: −log10 of the molar value. Calls of active or inactive are those of the source. The rule behind the calls is not given here.

Assays:
[1] = target: T1, Prostaglandin G/H synthase 1 (Ovis aries) (UniProt P05979); assay: Inhibition of ovine COX-1 assessed as residual activity at 10 uM using arachidonic acid as substrate preincubated for 5 mins followed by substrate addition and measured after 5 mins by RP-HPLC method relative to control
T1 sequence (whole entry): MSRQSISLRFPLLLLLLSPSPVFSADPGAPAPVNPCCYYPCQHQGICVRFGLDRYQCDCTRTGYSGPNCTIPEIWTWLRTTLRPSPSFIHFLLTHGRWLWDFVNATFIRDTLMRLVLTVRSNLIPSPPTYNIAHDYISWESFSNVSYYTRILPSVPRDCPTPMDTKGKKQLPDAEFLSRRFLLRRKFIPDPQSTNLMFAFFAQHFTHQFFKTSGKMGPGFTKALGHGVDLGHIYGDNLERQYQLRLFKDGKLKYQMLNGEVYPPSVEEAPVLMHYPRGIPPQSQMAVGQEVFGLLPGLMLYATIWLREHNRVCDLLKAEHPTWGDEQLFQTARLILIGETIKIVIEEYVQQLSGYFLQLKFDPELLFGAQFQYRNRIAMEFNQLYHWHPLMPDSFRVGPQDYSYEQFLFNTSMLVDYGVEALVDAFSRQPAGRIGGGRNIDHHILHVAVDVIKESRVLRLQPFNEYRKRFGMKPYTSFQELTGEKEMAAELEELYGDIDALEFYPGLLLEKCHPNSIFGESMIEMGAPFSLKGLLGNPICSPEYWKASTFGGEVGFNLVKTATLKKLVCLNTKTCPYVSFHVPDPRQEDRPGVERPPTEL
Summary of the method: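 Ovine COX-1 (50 U/mL) or human recombinant COX-2 (20 U/mL) in 100 mM Tris pH 8 with 5 mM glutathione, 100 µM EDTA and 5 µM hemoglobin. Pre-incubated with compound or 0.1% DMSO for 5 min at room temperature, then 1 min at 37 °C. Started with AA (5 µM for COX-1, 2 µM for COX-2), run 5 min at 37 °C. 12-HHT measured by RP-HPLC.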

[2] = system: Mus musculus; assay: Antiinflammatory activity in zymosan-induced CD-1 mouse peritonitis model assessed as reduction in zymosan-induced IL-1beta level in peritoneal exudate at 10 mg/kg, ip treated with compound for 30 mins after 4 hrs zymosan stimulation by ELISA; format: functional, organism-based
Summary of the method: (§1)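 Male CD-1 mice (10–14 wk, 25–30 g), n = 6/group. Zymosan A (500 mg/kg in PBS, boiled) given i.p.; test compound (0.1–10 mg/kg in DMSO/saline 1:3) i.p. 30 min later. Exudates collected by 2 mL PBS lavage at 4 or 24 h. Cells spun at 4 °C and cytokines in supernatant measured by sandwich ELISA at 450 nm. Values normalized to exudate levels, mean ± S.D.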

[3] = system: Mus musculus; assay: Antiinflammatory activity in zymosan-induced CD-1 mouse peritonitis model assessed as reduction in zymosan-induced neutrophil recruitment at 1 mg/kg, ip treated with compound for 30 mins after 4 hrs zymosan stimulation by ELISA; format: functional, organism-based
Summary of the method: (§2)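 Male CD-1 mice (10–14 wk, 25–30 g), n = 6/group, injected i.p. with boiled zymosan A (500 mg/kg in PBS). Compound (0.1–10 mg/kg, DMSO/saline 1:3) given i.p. 30 min afterwards. Peritoneal lavage with 2 mL PBS at 4 or 24 h. Total leukocytes counted by automated counter with trypan blue, normalized to exudate. Mean ± S.D.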

[4] = system: Mus musculus; assay: Antiinflammatory activity in zymosan-induced CD-1 mouse peritonitis model assessed as reduction in zymosan-induced TNF-alpha level in peritoneal exudate at 10 mg/kg, ip treated with compound for 30 mins after 24 hrs zymosan stimulation by ELISA; format: functional, organism-based; summary of the method: as §1
[5] = system: Mus musculus; assay: Antiinflammatory activity in zymosan-induced CD-1 mouse peritonitis model assessed as reduction in zymosan-induced TNF-alpha level in peritoneal exudate at 10 mg/kg, ip treated with compound for 30 mins after 4 hrs zymosan stimulation by ELISA; format: functional, organism-based; summary of the method: as §1
[6] = system: Mus musculus; assay: Effect on IL-6 level in zymosan-induced CD-1 mouse peritonitis model in peritoneal exudate at 10 mg/kg, ip treated with compound for 30 mins after 4 to 24 hrs zymosan stimulation by ELISA; format: functional, organism-based; summary of the method: as §1
[7] = system: Mus musculus; assay: Antiinflammatory activity in zymosan-induced CD-1 mouse peritonitis model assessed as reduction in zymosan-induced IL-1beta level in peritoneal exudate at 10 mg/kg, ip treated with compound for 30 mins after 24 hrs zymosan stimulation by ELISA; format: functional, organism-based; summary of the method: as §1
[8] = target: T2, Prostaglandin E synthase (Homo sapiens, UniProt O14684); assay: Inhibition of mPGES-1 obtained from IL-beta stimulated human A549 cells microsomes assessed as residual activity by measuring conversion of PGH2 to PGE2 by cell-free RP-HPLC method; parameters: species or system Microsome
T2 sequence (O14684 whole entry): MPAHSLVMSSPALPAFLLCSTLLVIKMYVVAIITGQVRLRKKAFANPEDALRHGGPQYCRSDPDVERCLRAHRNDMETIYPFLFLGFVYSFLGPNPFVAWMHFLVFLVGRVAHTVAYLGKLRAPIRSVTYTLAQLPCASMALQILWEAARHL
Summary of the method: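 Microsomes from A549 cells stimulated with IL-1β (1 ng/ml) for 48 h. Diluted in 0.1 M potassium phosphate pH 7.4 with 2.5 mM glutathione. Pre-incubated 15 min on ice with compound (single 10 µM, or 0.03–10 µM for the curve) or 1% DMSO. 20 µM PGH2 added for 1 min; stopped with FeCl3/citric acid containing 11β-PGE2 standard. PGE2 measured by SPE and RP-HPLC. n = 3.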

[9] = system: Mus musculus; assay: Effect on IL-10 level in zymosan-induced CD-1 mouse peritonitis model in peritoneal exudate at 10 mg/kg, ip treated with compound for 30 mins after 4 to 24 hrs zymosan stimulation by ELISA; format: functional, organism-based; summary of the method: as §1
[10] = system: Mus musculus; assay: Antiinflammatory activity in zymosan-induced CD-1 mouse peritonitis model assessed as reduction in zymosan-induced neutrophil recruitment at 10 mg/kg, ip treated with compound for 30 mins after 4 hrs zymosan stimulation by ELISA; format: functional, organism-based; summary of the method: as §2

SMILES | Activity [1] [%] | Activity [2] | Activity [3] | Activity [4] | Activity [5] | Activity [6] | Activity [7] | pIC50 [8] | Activity [9] | Activity [10]
Oc1cccc(CCc2nc(-c3ccc(-c4ccsc4)cc3)no2)c1 | 47.7 | – | – | – | – | – | – | – | – | –
Oc1c(F)c(F)cc(-c2nc(-c3ccc(-c4ccsc4)cc3)no2)c1F | – | Active | Active | Active | Active | inactive | Active | 5.44 | inactive | Active
